Experimental data reported in ChEMBL document CHEMBL3259640 (J Med Chem, 2014).
pIC50: −log10 of the molar value. The source made the active and inactive calls. The calls are words filed in the database; no cut-off is given here.

Key:
[1] = target: Serine/threonine-protein kinase B-raf (Homo sapiens, UniProt P15056); experiment: Inhibition of B-Raf (unknown origin) assessed as [33P] incorporation in substrate by TopCount microplate scintillation counting analysis
[2] = test system: HeLa; experiment: Induction of apoptosis in human HeLa cells assessed as reduction in Mcl-1 protein expression at 1 uM after 24 to 48 hrs by western blot analysis; type: functional, cell-based
In short: (§1)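 HeLa cells given 1.0 μM compound, DMSO, or paclitaxel 100 nM for 24 and 48 h. Lysates made in SDS sample buffer, run on SDS-PAGE and transferred to PVDF. Blots probed for cleaved caspase-3, cleaved PARP, Bcl-2, Mcl-1 and XIAP, with actin as loading control, and detected by HRP-linked ECL.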

[3] = test system: K562; experiment: Growth inhibition of human K562 cells; type: functional
[4] = target: Mast/stem cell growth factor receptor Kit (Homo sapiens, UniProt P10721); experiment: Inhibition of Kit (unknown origin) assessed as [33P] incorporation in substrate by TopCount microplate scintillation counting analysis
Chain of Mast/stem cell growth factor receptor Kit (P10721 whole entry): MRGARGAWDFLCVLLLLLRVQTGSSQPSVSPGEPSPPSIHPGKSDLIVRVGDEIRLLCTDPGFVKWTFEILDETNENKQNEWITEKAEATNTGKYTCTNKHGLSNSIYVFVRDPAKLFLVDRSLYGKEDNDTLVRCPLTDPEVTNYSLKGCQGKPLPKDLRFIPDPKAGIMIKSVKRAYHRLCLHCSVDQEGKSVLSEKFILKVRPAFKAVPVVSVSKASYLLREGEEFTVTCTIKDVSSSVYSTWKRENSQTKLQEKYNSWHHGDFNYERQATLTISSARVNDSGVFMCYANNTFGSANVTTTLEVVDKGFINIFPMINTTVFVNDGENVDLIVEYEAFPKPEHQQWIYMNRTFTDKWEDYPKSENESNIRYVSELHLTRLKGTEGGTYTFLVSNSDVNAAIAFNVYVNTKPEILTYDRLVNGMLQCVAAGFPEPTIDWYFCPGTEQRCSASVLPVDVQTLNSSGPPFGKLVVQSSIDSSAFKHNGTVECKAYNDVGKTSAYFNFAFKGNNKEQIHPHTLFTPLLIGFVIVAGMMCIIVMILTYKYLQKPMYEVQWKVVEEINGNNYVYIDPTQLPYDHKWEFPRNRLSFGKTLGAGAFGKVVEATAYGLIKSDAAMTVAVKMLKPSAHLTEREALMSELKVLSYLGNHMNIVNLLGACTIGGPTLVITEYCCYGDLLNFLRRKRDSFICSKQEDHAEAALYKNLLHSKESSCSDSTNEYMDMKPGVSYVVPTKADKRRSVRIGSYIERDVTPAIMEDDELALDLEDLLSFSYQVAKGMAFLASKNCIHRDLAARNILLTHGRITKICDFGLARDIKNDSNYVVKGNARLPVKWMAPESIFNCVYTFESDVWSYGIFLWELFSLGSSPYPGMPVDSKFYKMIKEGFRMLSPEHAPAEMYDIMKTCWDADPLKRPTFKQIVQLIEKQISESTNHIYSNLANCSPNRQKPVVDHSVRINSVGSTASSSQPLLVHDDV

[5] = target: Serine/threonine-protein kinase B-raf (Homo sapiens, UniProt P15056, V600E); experiment: Inhibition of B-Raf V600E mutant (unknown origin) assessed as [33P] incorporation in substrate by TopCount microplate scintillation counting analysis
[6] = test system: MDA-MB-468; experiment: Induction of mitotic abnormalities in human MDA-MB-468 cells assessed as proportion of cells displaying multipolar spindles at 10 nM after 48 hrs by immunofluorescent staining based microscopy (reference value: […]); type: functional
[7] = test system: HeLa; experiment: Induction of apoptosis in human HeLa cells assessed as reduction in XIAP protein expression at 1 uM after 24 to 48 hrs by western blot analysis; type: functional, cell-based; in short: as §1
[8] = test system: COLO 205; experiment: Growth inhibition of human COLO205 cells; type: functional
[9] = target: Aurora kinase A (Homo sapiens, UniProt O14965); experiment: Inhibition of aurora A (unknown origin) assessed as [33P] incorporation in substrate by TopCount microplate scintillation counting analysis
Chain of Aurora kinase A (O14965 whole entry): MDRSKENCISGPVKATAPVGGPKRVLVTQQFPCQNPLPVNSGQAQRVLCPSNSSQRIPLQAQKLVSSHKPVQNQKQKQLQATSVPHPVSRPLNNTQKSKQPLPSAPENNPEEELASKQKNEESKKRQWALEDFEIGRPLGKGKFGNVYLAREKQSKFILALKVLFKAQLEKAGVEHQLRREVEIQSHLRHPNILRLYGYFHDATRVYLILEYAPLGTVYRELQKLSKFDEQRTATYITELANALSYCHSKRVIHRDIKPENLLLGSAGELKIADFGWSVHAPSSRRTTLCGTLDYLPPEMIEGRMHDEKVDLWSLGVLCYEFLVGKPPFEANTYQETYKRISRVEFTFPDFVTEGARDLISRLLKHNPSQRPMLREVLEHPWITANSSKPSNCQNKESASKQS

[10] = Growth inhibition of human HuH7 cells; type: functional; details: Huh-7
[11] = target: Cyclin-dependent kinase 1/cyclin B1 (Homo sapiens, UniProt P06493); experiment: Inhibition of Cdk1/cyclin B (unknown origin) assessed as [33P] incorporation in substrate by TopCount microplate scintillation counting analysis; type: protein-complex assay
[12] = target: Serine/threonine-protein kinase Chk2 (Homo sapiens, UniProt O96017); experiment: Inhibition of CHK2 (unknown origin) assessed as [33P] incorporation in substrate by TopCount microplate scintillation counting analysis
Chain of Serine/threonine-protein kinase Chk2 (O96017 whole entry): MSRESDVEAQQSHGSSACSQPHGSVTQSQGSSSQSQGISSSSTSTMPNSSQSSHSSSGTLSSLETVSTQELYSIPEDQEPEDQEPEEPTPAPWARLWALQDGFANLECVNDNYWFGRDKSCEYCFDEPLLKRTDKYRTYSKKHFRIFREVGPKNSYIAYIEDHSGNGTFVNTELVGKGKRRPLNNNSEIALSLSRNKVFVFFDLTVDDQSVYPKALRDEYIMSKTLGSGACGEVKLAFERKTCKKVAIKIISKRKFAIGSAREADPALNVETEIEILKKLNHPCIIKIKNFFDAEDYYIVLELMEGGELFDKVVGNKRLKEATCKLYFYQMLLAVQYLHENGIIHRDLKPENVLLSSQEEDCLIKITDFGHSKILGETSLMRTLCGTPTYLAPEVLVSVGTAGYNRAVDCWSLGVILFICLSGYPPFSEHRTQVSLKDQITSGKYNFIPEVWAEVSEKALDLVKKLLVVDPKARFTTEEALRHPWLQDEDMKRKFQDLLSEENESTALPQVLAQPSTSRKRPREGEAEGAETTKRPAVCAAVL

[13] = test system: MDA-MB-468; experiment: Antiproliferative activity against human MDA-MB-468 cells assessed as cell viability after 96 hrs by CellTiter96 assay; type: functional, cell-based; details: MDA-MB-468, 96 h
[14] = target: Serine/threonine-protein kinase Chk1 (Homo sapiens, UniProt O14757); experiment: Inhibition of CHK1 (unknown origin) assessed as [33P] incorporation in substrate by TopCount microplate scintillation counting analysis
Chain of Serine/threonine-protein kinase Chk1 (O14757 whole entry): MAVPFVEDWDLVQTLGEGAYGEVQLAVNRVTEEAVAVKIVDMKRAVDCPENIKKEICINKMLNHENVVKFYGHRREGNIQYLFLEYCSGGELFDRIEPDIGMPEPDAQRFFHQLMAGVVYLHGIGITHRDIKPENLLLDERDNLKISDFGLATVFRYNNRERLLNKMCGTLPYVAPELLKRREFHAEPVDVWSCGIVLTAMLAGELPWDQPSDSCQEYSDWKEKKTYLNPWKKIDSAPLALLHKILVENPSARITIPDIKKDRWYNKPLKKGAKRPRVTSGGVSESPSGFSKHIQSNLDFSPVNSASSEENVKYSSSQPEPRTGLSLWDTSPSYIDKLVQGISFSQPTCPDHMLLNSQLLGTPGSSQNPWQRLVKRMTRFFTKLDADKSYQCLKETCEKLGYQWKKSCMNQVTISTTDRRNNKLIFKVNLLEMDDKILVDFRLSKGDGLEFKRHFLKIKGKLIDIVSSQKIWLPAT

[15] = target: Vascular endothelial growth factor receptor 2 (Homo sapiens, UniProt P35968); experiment: Inhibition of VEGFR2 (unknown origin) assessed as [33P] incorporation in substrate by TopCount microplate scintillation counting analysis
[16] = test system: MDA-MB-231; experiment: Growth inhibition of human MDA-MB-231 cells; type: functional
[17] = test system: T47D; experiment: Growth inhibition of human T47D cells; type: functional
[18] = test system: MDA-MB-468; experiment: Induction of mitotic abnormalities in human MDA-MB-468 cells assessed as proportion of cells displaying multipolar spindles at 1000 nM after 48 hrs by immunofluorescent staining based microscopy (reference value: […]); type: functional
[19] = test system: U-937; experiment: Growth inhibition of human U937 cells; type: functional
[20] = target: RAF proto-oncogene serine/threonine-protein kinase (Homo sapiens, UniProt P04049); experiment: Inhibition of C-Raf (unknown origin) assessed as [33P] incorporation in substrate by TopCount microplate scintillation counting analysis
[21] = Oral bioavailability in Sprague-Dawley rat at 20 mg/kg compound formulated with 5% DMSO, 10% cremophor and 85% water by LC-MS/MS analysis; type: ADME, organism-based; details: in vivo
[22] = target: T1, Kinetochore protein NDC80 homolog (Homo sapiens) (UniProt O14777); experiment: Inhibition of Hec1/Nek2 interaction in human MDA-MB-468 cells assessed as induction of Nek2 degradation at 100 nM by western blot analysis in presence of 500 nM proteasome inhibition MG132; type: cell-based
T1 sequence (whole entry): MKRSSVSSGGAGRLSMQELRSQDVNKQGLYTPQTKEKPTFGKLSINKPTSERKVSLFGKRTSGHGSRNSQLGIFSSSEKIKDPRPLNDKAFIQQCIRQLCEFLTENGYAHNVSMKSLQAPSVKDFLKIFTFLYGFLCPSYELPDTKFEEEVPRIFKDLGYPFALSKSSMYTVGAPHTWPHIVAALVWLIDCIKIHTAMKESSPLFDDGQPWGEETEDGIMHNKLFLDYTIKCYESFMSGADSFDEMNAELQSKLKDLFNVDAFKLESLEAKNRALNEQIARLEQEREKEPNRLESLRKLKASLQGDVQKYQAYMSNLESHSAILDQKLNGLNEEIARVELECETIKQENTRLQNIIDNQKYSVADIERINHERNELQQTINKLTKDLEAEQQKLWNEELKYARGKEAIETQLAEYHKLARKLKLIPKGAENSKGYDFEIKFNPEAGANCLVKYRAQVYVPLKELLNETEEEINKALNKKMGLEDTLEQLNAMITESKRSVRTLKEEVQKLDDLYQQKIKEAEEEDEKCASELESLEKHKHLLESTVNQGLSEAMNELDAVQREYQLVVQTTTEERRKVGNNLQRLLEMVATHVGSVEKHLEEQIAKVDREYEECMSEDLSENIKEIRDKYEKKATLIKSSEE
In short: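 MDA-MB-468 cells treated with compound at 100 nM, with or without MG132 at 500 nM. Lysates made in SDS sample buffer, run on SDS-PAGE and blotted to PVDF. Primary antibodies applied in 3% BSA-TBST, with HRP secondaries and enhanced chemiluminescence detection for Hec1 and Nek2.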

[23] = target: Epidermal growth factor receptor (Homo sapiens, UniProt P00533, T790M); experiment: Inhibition of EGFR T790M mutant (unknown origin) assessed as [33P] incorporation in substrate by TopCount microplate scintillation counting analysis; type: protein assay
Chain of Epidermal growth factor receptor (P00533 25-1210 T790M limits assumed): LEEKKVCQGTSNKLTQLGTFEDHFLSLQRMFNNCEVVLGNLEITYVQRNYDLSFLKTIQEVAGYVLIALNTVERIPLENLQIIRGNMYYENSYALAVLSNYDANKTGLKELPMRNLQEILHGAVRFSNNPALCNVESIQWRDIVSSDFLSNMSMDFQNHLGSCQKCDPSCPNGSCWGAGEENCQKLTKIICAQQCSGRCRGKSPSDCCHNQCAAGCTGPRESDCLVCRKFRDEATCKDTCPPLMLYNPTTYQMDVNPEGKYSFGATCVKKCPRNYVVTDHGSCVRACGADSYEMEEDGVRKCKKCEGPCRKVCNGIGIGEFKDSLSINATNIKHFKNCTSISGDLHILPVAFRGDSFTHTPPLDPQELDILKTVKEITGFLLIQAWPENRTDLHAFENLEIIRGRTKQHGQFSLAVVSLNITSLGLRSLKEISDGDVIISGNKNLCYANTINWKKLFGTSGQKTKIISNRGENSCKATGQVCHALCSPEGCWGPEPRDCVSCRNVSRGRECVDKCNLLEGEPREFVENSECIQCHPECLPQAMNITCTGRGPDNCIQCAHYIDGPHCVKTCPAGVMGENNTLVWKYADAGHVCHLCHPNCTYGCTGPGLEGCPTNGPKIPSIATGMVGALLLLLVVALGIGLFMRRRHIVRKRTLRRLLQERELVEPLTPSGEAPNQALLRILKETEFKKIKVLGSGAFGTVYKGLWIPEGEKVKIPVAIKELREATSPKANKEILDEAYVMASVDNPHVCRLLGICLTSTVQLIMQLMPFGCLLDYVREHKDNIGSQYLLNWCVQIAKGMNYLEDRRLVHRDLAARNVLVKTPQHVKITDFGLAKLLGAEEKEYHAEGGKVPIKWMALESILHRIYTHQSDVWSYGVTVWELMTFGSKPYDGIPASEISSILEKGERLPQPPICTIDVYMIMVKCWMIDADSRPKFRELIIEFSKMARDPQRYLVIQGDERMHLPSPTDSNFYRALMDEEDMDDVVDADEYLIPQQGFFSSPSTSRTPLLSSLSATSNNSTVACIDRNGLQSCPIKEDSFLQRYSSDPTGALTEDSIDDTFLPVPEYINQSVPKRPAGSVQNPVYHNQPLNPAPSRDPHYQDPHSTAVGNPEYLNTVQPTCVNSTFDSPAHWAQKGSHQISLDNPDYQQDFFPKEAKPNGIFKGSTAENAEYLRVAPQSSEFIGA

[24] = target: Fibroblast growth factor receptor 1 (Homo sapiens, UniProt P11362); experiment: Inhibition of FGFR1 (unknown origin) assessed as [33P] incorporation in substrate by TopCount microplate scintillation counting analysis
[25] = test system: MDA-MB-231; experiment: Antiproliferative activity against human MDA-MB-231 cells assessed as cell viability after 96 hrs by CellTiter96 assay; type: functional, cell-based; details: MDA-MB-231, 96 h
[26] = target: Hepatocyte growth factor receptor (Homo sapiens, UniProt P08581); experiment: Inhibition of MET (unknown origin) assessed as [33P] incorporation in substrate by TopCount microplate scintillation counting analysis
Chain of Hepatocyte growth factor receptor (P08581 whole entry): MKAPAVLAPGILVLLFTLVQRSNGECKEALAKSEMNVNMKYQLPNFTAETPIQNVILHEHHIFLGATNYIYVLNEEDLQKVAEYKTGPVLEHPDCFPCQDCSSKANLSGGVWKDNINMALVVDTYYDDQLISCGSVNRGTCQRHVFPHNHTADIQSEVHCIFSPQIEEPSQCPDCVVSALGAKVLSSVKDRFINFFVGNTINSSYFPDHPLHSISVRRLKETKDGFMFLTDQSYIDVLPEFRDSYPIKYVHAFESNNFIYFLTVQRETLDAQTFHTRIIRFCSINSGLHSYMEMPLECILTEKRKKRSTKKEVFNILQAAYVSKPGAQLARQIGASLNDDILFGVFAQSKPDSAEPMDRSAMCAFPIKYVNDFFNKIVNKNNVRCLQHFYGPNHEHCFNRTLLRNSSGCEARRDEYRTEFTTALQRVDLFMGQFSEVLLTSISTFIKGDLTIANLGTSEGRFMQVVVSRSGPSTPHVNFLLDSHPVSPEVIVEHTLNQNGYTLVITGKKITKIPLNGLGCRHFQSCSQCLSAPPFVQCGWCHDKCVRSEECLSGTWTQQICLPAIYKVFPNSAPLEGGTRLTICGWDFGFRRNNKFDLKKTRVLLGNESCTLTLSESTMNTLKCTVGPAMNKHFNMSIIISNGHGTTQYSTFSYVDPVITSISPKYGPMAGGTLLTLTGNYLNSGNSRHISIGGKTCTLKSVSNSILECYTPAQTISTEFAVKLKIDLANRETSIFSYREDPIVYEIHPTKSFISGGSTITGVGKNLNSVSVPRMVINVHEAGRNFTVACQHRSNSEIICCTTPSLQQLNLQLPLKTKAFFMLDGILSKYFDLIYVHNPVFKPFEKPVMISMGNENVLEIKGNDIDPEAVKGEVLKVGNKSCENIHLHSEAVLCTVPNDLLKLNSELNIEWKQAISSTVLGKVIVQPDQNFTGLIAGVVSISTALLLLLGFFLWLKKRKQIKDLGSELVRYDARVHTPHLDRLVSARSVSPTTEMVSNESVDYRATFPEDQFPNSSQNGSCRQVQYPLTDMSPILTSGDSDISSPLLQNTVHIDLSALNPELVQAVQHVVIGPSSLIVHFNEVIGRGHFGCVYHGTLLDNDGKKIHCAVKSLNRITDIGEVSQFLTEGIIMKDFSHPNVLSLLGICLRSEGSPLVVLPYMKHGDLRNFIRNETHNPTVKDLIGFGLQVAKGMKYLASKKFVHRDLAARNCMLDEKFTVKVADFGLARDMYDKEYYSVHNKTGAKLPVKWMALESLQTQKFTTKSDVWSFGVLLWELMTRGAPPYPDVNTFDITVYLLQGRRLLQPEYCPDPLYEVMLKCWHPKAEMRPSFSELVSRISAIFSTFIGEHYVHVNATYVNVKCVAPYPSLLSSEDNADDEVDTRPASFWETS

[27] = Growth inhibition of HUVEC; type: cell-based; details: human
[28] = Growth inhibition of human PLC/PRF/5 cells; type: functional

- pIC50 [1]: < 5.00
- GI50 [3]: 56.2 nM
- pIC50 [4]: < 5.00
- pIC50 [5]: < 5.00
- GI50 [8]: 35.4 nM
- pIC50 [9]: < 5.00
- pIC50 [11]: < 5.00
- pIC50 [12]: < 5.00
- pIC50 [13]: 7.40
- pIC50 [14]: < 5.00
- pIC50 [15]: < 5.00
- GI50 [16]: 39.8 nM
- GI50 [17]: 377 nM
- GI50 [19]: 29.6 nM
- pIC50 [20]: < 5.00
- bioavailability [21]: 22.7%
- Activity [22]: inactive
- pIC50 [23]: < 5.00
- pIC50 [24]: < 5.00
- pIC50 [25]: 7.70
- pIC50 [26]: < 5.00
SMILES: COc1ccc(Oc2cc(C)c(-c3csc(NC(=O)c4ccnc(F)c4)n3)c(C)c2)cc1
- inhibition [2]: Active
- Activity [6]: 16.9%
- inhibition [7]: Active
- GI50 [10]: 79.6 nM
- Activity [18]: 46.7%
- GI50 [27]: > 9 µM
- GI50 [28]: 79.6 nM
